ChEMBL document CHEMBL2146437, “Burkholdines from Burkholderia ambifaria: antifungal agents and possible virulence factors” (J Nat Prod, 2012)
Converted amounts (≈) assume the structure as drawn.

Key:
[1] = Ratio of HC10 for sheep erythrocytes to MIC for Candida albicans; type: functional
[2] = test system: Candida albicans; assay: Antifungal activity against Candida albicans; type: functional
[3] = Toxicity in sheep erythrocytes assessed as concentration required to achieve 10% hemolysis after 1 hr by serial dilution method; type: cell-based, Ovis aries; details: erythrocyte
Summary of the method: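 Sheep erythrocytes as a 0.25% suspension in phosphate-buffered saline received compound in 2-fold serial dilutions and were held 1 h at 37 °C. Cells were then pelleted at 1000g for 5 min, and supernatant absorbance was read at 540 nm. The value is the concentration giving 10% hemolysis, reported as mean ± standard deviation of two independent measurements.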

[4] = test system: Aspergillus niger; assay: Antifungal activity against Aspergillus niger; type: functional
[5] = test system: Saccharomyces cerevisiae; assay: Antifungal activity against Saccharomyces cerevisiae; type: functional
[6] = test system: Aspergillus niger; assay: Ratio of amphotericin-B MIC to compound MIC for Aspergillus niger; type: functional

MIC [2] [µg/mL] | MIC [4] [µg/mL] | MIC [5] [µg/mL] | SMILES | Ratio [1] | HC10 [3] [µg/mL] | Ratio [6]
31 (≈ 25.5 µM) | 2 (≈ 1.65 µM) | 2 (≈ 1.65 µM) | CCCCCCCCCCC[C@H](O[C@@H]1OC[C@@H](O)[C@H](O)[C@H]1O)[C@H](O)[C@H](O)C[C@@H]1CC(=O)N[C@H](CO)C(=O)N[C@H]([C@H](O)c2ccc(O)cc2)C(=O)N[C@H](CC(N)=O)C(=O)NCC(=O)N[C@@H](CC(N)=O)C(=O)N[C@@H](CO)C(=O)N[C@@H](CC(N)=O)C(=O)N1 [BURKHOLDINES 1213] | 1 | 37 | 
12.5 (≈ 11.4 µM) | 1.6 (≈ 1.46 µM) | 1.6 (≈ 1.46 µM) | CCCCCCCCCCC[C@H](O)[C@H](O)[C@H](O)C[C@@H]1CC(=O)N[C@H](CO)C(=O)N[C@H]([C@H](O)c2ccc(O)cc2)C(=O)N[C@H](CC(N)=O)C(=O)NCC(=O)N[C@@H](CC(N)=O)C(=O)N[C@@H](CO)C(=O)N[C@@H]([C@H](O)C(N)=O)C(=O)N1 (relative stereo) | 0.4 | 4.5 | 
0.4 (≈ 0.333 µM) | 0.1 (≈ 0.0833 µM) | 0.1 (≈ 0.0833 µM) | CCCCCCCCCCC[C@H](O[C@@H]1OC[C@@H](O)[C@H](O)[C@H]1O)[C@H](O)[C@H](O)C[C@@H]1CC(=O)N[C@H](CO)C(=O)N[C@H]([C@H](O)c2ccc(O)cc2)C(=O)N[C@H](CCN)C(=O)NCC(=O)N[C@@H](CC(N)=O)C(=O)N[C@@H](CO)C(=O)N[C@@H](CC(N)=O)C(=O)N1 [BURKHOLDINES 1119] | 38 | 15 | 25
2.5 (≈ 2.71 µM) | 2.5 (≈ 2.71 µM) | 2.5 (≈ 2.71 µM) | C[C@@H]1[C@H](O)[C@@H](C)/C=C/C=C/C=C/C=C/C=C/C=C/C=C/[C@H](O[C@@H]2O[C@H](C)[C@@H](O)[C@H](N)[C@@H]2O)C[C@@H]2O[C@](O)(C[C@@H](O)C[C@@H](O)[C@H](O)CC[C@@H](O)C[C@@H](O)CC(=O)O[C@H]1C)C[C@H](O)[C@H]2C(=O)O [AMPHOTERICIN B] |  |  | 
12.5 (≈ 10.2 µM) | 12.5 (≈ 10.2 µM) | 0.4 (≈ 0.325 µM) | CCCCCCCCCCC[C@H](O[C@@H]1OC[C@@H](O)[C@H](O)[C@H]1O)[C@H](O)[C@H](O)C[C@@H]1CC(=O)N[C@H](CO)C(=O)N[C@H]([C@H](O)c2ccc(O)cc2)C(=O)N[C@H](CC(N)=O)C(=O)NCC(=O)N[C@@H](CC(N)=O)C(=O)N[C@@H](CO)C(=O)N[C@@H]([C@H](O)C(N)=O)C(=O)N1 | 1 | 10 | 

SMILES | MIC [2] [µg/mL] | MIC [4] [µg/mL] | MIC [5] [µg/mL] | Ratio [1] | HC10 [3] [µg/mL] | Ratio [6]
CCCCCCCCCCC[C@H](O[C@H]1OC[C@@H](O)[C@H](O)[C@H]1O)[C@H](O)[C@H](O)C[C@@H]1CC(=O)N[C@H](CO)C(=O)N[C@H]([C@H](O)c2ccc(O)cc2)C(=O)N[C@H](CCN)C(=O)NCC(=O)N[C@@H](CC(N)=O)C(=O)N[C@@H](CO)C(=O)N[C@@H]([C@H](O)C(N)=O)C(=O)N1 [BURKHOLDINE 1215] | 0.15 (≈ 0.123 µM) | 0.15 (≈ 0.123 µM) | 0.15 (≈ 0.123 µM) | 33 | 5 | 
